The list is not random: actives were taken first. Their share in the collection is about 2.5%.
NadD block: inhibitors of Staphylococcus aureus NadD; purified NadD enzyme, colorimetric absorbance read-out; AID 602399; actives 0.78% (n = 360,000); inhibition, % at 20 µM; in the data active = inhibition above about 26%
GRK2 aptamer HTS: inhibitors of human GRK2 displacing RNA aptamer; P25098; bead flow cytometry, FAM-aptamer displacement from GRK2; inhibition of aptamer binding, % at 10 µM; actives 0.59% (n = 330,000); AID 488847;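 active = inhibition of aptamer binding above 40%, roughly 3 SD of noise, on plates passing a quality check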;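 note: median bead fluorescence of bound FAM aptamer so fluorescent compounds give negative values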
Target sequence (P25098 whole entry, looked up): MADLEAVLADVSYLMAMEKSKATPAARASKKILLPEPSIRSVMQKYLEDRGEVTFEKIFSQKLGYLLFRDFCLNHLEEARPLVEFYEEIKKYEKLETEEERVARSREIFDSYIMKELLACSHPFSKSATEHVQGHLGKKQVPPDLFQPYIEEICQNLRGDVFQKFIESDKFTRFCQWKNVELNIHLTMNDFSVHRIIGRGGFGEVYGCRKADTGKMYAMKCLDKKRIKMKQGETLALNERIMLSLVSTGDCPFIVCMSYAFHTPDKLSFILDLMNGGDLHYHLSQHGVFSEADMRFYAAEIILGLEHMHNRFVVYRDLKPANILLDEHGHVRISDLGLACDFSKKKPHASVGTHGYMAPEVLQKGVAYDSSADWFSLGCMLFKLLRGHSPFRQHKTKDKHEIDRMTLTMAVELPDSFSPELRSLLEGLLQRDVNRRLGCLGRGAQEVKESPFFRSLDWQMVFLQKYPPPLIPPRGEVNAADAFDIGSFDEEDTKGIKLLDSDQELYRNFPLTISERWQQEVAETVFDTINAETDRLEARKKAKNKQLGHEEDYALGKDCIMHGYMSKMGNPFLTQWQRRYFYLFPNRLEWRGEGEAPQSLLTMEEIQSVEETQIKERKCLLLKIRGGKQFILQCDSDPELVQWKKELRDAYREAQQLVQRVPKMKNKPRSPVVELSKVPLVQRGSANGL
B2AR ag: human beta-2 adrenergic receptor agonism by FAP. Am2.2-beta2AR cells, FAP receptor internalization, flow cytometry. P07550. response, % (test concentration not listed). actives 0.43% (n = 340,000);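 active = response above a set limit, near 3 SD of response in nonfluorescent compounds, cut at about 42% in these data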
ABHD5 PLIN5 PPI: inhibitors of human ABHD5-perilipin-5 interaction; Q00G26+Q8WTS1; actives 0.78% (n = 360,000); AID 602281; Split G. princeps luciferase complementation, luminescence, 4 h; inhibition, % at 4 µM;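 active = inhibition above the mean inhibition across every tested compound plus 3 SD, cut at about 22% in these data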
SENP1 inh: inhibitors of human SENP1 SUMO protease catalytic domain; actives 0.21% (n = 360,000); Q9P0U3; recombinant SENP1 catalytic domain, CyPet-SUMO1-YPet FRET cleavage; inhibition, % at 10 µM;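 active = inhibition at least 30% at 10 µM, raw YFP signal under a set limit, fluorescence ratio 0.5 to 1.5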
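Material: hSENP1 catalytic domain, recombinant; medium: Tris pH 8 with BME, BSA, NP40 and catalase; compound: single concentration of 10 µM compound, 0.5% DMSO final; technique: FRET read of cyan and yellow fluorescence; timing: 50 min enzyme reaction, room temperature, light-protected; reagent: SFCypet-SUMO1-SFYpet substrate at 25 nM; control set: no-enzyme low, enzyme-DMSO high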
GRK2 CP1: confirmation of human GRK2 inhibitors displacing RNA aptamer; shares compounds with GRK2 aptamer HTS; bead-bound GRK2, FAM-aptamer displacement, flow cytometry; aptamer displacement, % at 10 µM; actives 4% (n = 2,000); AID 504451;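 active = aptamer displacement above 40%, near three times the noise of non-fluorescent compounds, on plates passing quality checks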;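 note: negative values mostly reflect intrinsic compound fluorescence rather than true enhancement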
Aptamer quench 1: fluorescent aptamer quenching in GRK2 counter-screen dose response; shares compounds with GRK2 aptamer HTS; Fluorescent RNA aptamer beads, flow cytometry; stronger effect = higher value; fluorescence change (kMESF span), kMESF (concentration not given with the values); 110 tested, under 10 active; AID 504521;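 active = compounds whose bead fluorescence drops by more than 37 kMESF across the dose range, marking them as dye quenchers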
FAM quench CP1: aptamer fluorescence quenching in GRK2 counter-screen; shares compounds with GRK2 aptamer HTS; Carboxyfluorescein RNA aptamer on beads, flow cytometry quenching; stronger effect = lower value; fluorescence response (% of DMSO), % at 10 µM; 2,000 tested, under 10 active;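 active = compounds that quench the bead-bound fluorescent RNA probe, cutting fluorescence to under half of the solvent control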;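 note: counterscreen run without GRK2 so only probe quenching by compound is measured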
GRK2 confirm 2: human GRK2 inhibition confirmation, cherry pick 2 | 360 tested, under 10 active | shares compounds with GRK2 aptamer HTS | inhibition of aptamer binding, % at 10 µM | AID 504782 | bead-bound GRK2, FAM-aptamer displacement, flow cytometry;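 active = inhibition of aptamer binding above 40%, about triple the noise seen with nonglowing compounds, on plates passing quality control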;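 note: negative values mostly come from compounds that fluoresce themselves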
FAM quench SP: counter-screen for GRK2 binding hits: quenchers of fluorescent RNA aptamer | carboxyfluorescein RNA aptamer beads, flow cytometry quenching; stronger effect = lower value | 360 tested, under 10 active | shares compounds with GRK2 aptamer HTS | AID 588494 | fluorescence response vs DMSO, % at 10 µM;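 active = response vs DMSO under 50%, meaning signal dropped by over half, treated as fluorescence quencher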;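 note: labelled aptamer on streptavidin beads without GRK2 as a quench counter-screen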
Of the large screens only hits and unclear results are named; the others gave an inactive call (follow-up assays come after a bar, where shown).

O=C(NC1CCCCC1)N1CCN(CCc2ccccc2)CC1	GRK2 aptamer HTS 70 | GRK2 CP1 inactive | FAM quench CP1 inactive
COc1cccc(-c2nc(-c3ccccc3)c3ccc(Cl)cc3n2)c1	none (no result: GRK2 aptamer HTS, B2AR ag)
COc1ccc(CN(C)C(=O)c2cccc(NS(=O)(=O)c3ccccc3)c2)c(OC)c1	none
CCCCCc1cc(=O)oc2c(C(CCN3CCCC3)c3ccc(N(C)C)cc3)c(OC)cc(OC)c12 (centres undefined)	none
CCCCn1c(CNC(=O)C(C)(C)C)nc2ccccc21	GRK2 aptamer HTS 83 | GRK2 CP1 inactive | FAM quench CP1 inactive
CCN(CC)c1ccc(NC(=O)Cn2nnc(-c3cccc(OC)c3OC)n2)c(C)c1	GRK2 aptamer HTS 95.0 | GRK2 CP1 inactive | FAM quench CP1 inactive
Cc1ccccc1C(=O)Nc1ccc(S(=O)(=O)N2CCCC2)cc1	none
Cc1cc(=O)oc2cc(OC(C(=O)O)c3ccccc3)ccc12 (centres undefined)	GRK2 aptamer HTS 84 | GRK2 CP1 inactive | FAM quench CP1 inactive
CC1(C)N([O-])c2cc([N+](=O)[O-])ccc2[N+]1=O	GRK2 aptamer HTS 68 (no result: NadD block, ABHD5 PLIN5 PPI, SENP1 inh) | GRK2 CP1 inactive | FAM quench CP1 inactive
COCCNCCCOc1ccc(Br)cc1Cl	none
COc1ccc(-c2ccc3c(c2)c(-c2cccs2)c(-c2cc(OC)cc(OC)c2)n3C)cc1	none
CCOCCn1c(CN2CCCCC2C)nc2c1c(=O)n(C)c(=O)n2C (centres undefined)	none
CCOC(=O)C(=Cc1ccc(-c2ccsc2C(=O)OC)o1)C(=O)OCC	none
COc1nc(Nc2ccc([N+](=O)[O-])cc2)nc(NC2CCCCC2)n1	none
CCOC(=O)N1CCC(N2C(=O)c3ccc(C(=O)Nc4ccc(OC)c(OC)c4)cc3C2=O)CC1	none
CC(=O)Nc1ccc(Oc2ccc([N+](=O)[O-])cc2Cl)cc1	none
CC12CCC(C(=O)n3c1nc1ccccc13)C2(C)C (centres undefined)	none | GRK2 CP1 inactive | FAM quench CP1 inactive
COCCn1c(SCC(=O)Nc2cccc(C)c2)nnc1C(C)C	GRK2 aptamer HTS 41 | GRK2 confirm 2 inactive | FAM quench SP inactive
COc1cccc(N2CC(C(=O)Nc3ccc(F)cc3)CC2=O)c1 (centres undefined)	none
COc1ccc(CNS(=O)(=O)CCNCCc2ccccc2)cc1	none (no result: GRK2 aptamer HTS)
COc1cccc(N2C(=NC(=O)COc3ccccc3)SC3CS(=O)(=O)CC32)c1 (centres undefined)	none
O=C(COC(=O)CNC(=O)c1ccc(Cl)cc1Cl)NC1CCCCC1	none
O=C(COC(=O)C(CO)NS(=O)(=O)c1ccc(Br)cc1)Nc1ccc2c(c1)OCCO2 (centres undefined)	none
O=C(Cn1nc(C(=O)O)c2ccccc2c1=O)Nc1cc(S(=O)(=O)N2CCOCC2)ccc1Cl	none
COc1cccc(C(=O)/C=C/Nc2ccc(S(=O)(=O)Nc3cc(OC)nc(OC)n3)cc2)c1	none
CCC(=O)c1c[nH]c(C(=O)N2CCOCC2)c1	GRK2 aptamer HTS 100.0 | GRK2 confirm 2 inactive | FAM quench SP inactive
CC(C)Nc1ncnc2c1ncn2[C@H]1CN(CCN2CCOCC2)C[C@@H](CO)O1	none (no result: GRK2 aptamer HTS, B2AR ag)
Cc1ccc2nc3c(c(C(=O)O)c2c1)CCC3	none
Cc1oc(-c2ccccc2Cl)nc1CSc1nc2c(c(=O)[nH]1)CCC2	GRK2 aptamer HTS 56 | GRK2 CP1 inactive | FAM quench CP1 inactive
Cc1cc(Br)cn2c(Cc3ccccc3)c(-c3cccc(Cl)c3)nc12	none (no result: GRK2 aptamer HTS, B2AR ag)
CCOC(=O)c1cccc(NC(=O)c2ccc(-n3cnnn3)cc2)c1	none | GRK2 CP1 inactive | FAM quench CP1 inactive
C=CCn1c(SCC(=O)Nc2ncc(Cc3ccc(Br)cc3)s2)nnc1-c1ccncc1	GRK2 aptamer HTS 91.0 | GRK2 CP1 inactive | FAM quench CP1 inactive
CCn1c(=O)c(C(=O)NNC(=O)c2cccc(Cl)c2)c(O)c2ccccc21	GRK2 aptamer HTS 54 | GRK2 CP1 inactive | FAM quench CP1 inactive
Cc1cc2nc(N3C(=O)CNC3=S)sc2cc1C	GRK2 aptamer HTS 75 | GRK2 CP1 inactive | FAM quench CP1 inactive
CCN(CC(=O)NCc1ccc(F)cc1)C(=O)C(C)Oc1cccc(Cl)c1 (centres undefined)	GRK2 aptamer HTS 79 | GRK2 CP1 inactive | FAM quench CP1 inactive
CCCNC(=O)CS(=O)(=O)Cc1nc(-c2cccc(OC)c2)oc1C	none
O=C(NCC(=O)N1CC=C(c2ccccc2)CC1)c1ccco1	none
CCn1cc([N+](=O)[O-])c(=O)c2cc(F)c(N3CCOCC3)cc21	GRK2 aptamer HTS 64 | GRK2 CP1 inactive | FAM quench CP1 inactive
Fc1ccc(CSc2ccc(-c3ccc4c(c3)OCO4)nn2)cc1	GRK2 aptamer HTS 49 | GRK2 confirm 2 inactive | FAM quench SP inactive
C=CCn1c(C)c(C(C)=O)cc(NC(=O)c2ccccc2)c1=O	none
Nc1nc(=S)c2ncn(C3OC(CO)C(O)C3O)c2[nH]1 (centres undefined)	GRK2 aptamer HTS 87.0 | GRK2 CP1 inactive | FAM quench CP1 inactive
CCOCCCNC(=O)CS(=O)(=O)Cc1nc(-c2cccc(OC)c2)oc1C	GRK2 aptamer HTS 56 | GRK2 CP1 inactive | FAM quench CP1 inactive
CCN(CC)C1CCN(C(=O)CCn2nnnc2CN2CCOCC2)C1 (centres undefined)	none
Cc1cc(-c2cccnc2)c(C#N)c(SCC#N)n1	GRK2 aptamer HTS 84 | GRK2 CP1 inactive | FAM quench CP1 inactive
CN(C(=O)C(=O)c1cn(CC(=O)N2CCCC2)c2ccccc12)C1CCCCC1	none
NC(=O)C[C@H]1NC(=O)[C@H](CCC(=O)O)NC(=O)c2cc([N+](=O)[O-])cc(I)c2NCCC[C@@H](C(N)=O)NC1=O	none

Source: PubChem BioAssay
